# Source: PubChem (Johns Hopkins Ion Channel Center)
# MrgX1 antag: blocks BAM8-22 activation of human MrgX1 receptor; AID 588676; B-score at 10 µM; Q96LB2; MRGX1-HEK293 calcium flux, Fluo-4, BAM8-22 antagonism; hits give low values; actives 1.3% (n = 310,000);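 active means calcium-response B-score plate-corrected more than 3 library SD below zero, starting fluorescence within 5 deviations, no agonist response on first addition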;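 further: peak minus trough fluorescence over baseline after final BAM8-22 challenge near maximal dose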
# Target sequence (Q96LB2 whole entry, looked up): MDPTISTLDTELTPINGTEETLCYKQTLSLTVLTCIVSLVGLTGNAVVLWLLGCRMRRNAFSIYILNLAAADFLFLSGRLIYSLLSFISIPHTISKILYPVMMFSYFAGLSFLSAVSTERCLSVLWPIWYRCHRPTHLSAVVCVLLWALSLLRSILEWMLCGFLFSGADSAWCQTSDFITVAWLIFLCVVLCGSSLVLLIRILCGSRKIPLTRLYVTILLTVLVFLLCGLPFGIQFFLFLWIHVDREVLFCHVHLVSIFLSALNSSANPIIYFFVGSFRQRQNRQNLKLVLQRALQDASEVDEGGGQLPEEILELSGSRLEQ
# MrgX1 agonist: human MrgX1 receptor agonism, primary screen; actives 0.44% (n = 310,000); MrgX1-HEK293 cells, Fluo-4 calcium fluorescence, agonist mode; hits give high values; AID 588627; Q96LB2; B-score at 10 µM;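 active means calcium response B-score plate-corrected fluorescence ratio at least 3 library SD, with starting fluorescence B-score inside 5 SD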
#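 Assay system: MrgX1-expressing HEK293 cells / Amount: fifteen thousand cells per well / Doses: test compound in the initial addition of three / Timing: cells plated overnight, dye loaded 0.5 h 37 °C, 0.5 h room temperature / Technique: kinetic calcium dye fluorescence, Fluo-4 NW / Control set: positive and negative controls per plate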
# RGS4 pot: RGS4 potentiation or activation. HEK293 M3R/inducible RGS4, carbachol calcium flux Fluo4; hits give low values. B-score at 10 µM. actives 0.92% (n = 310,000). AID 463111;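 active means B-score of the integrated calcium signal more than 4 SD below the library mean, with starting fluorescence not abnormally high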;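 further: negative B-score means reduced calcium response which marks RGS4 activation or potentiation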
#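 System – HEK293 FlpIn-TREx cells, stable M3R, doxycycline-inducible RGS4 · Reagent – ECmax carbachol challenge · Times – compound preincubation 20 min at room temperature before agonist · Technique – Fluo4 fluorescence kinetic imaging of calcium · Measure – B score of integrated Fluo4 ratio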
# RGS4 block: inhibitors of human RGS4. P49798. HEK293 M3R/RGS4 inducible, Fluo-4 calcium flux; hits give high values; triggered by carbachol at its EC20. B-score at 10 µM. actives 0.45% (n = 310,000). AID 463165;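 active means B-score, a plate-corrected calcium signal, over three deviations above library mean, with baseline fluorescence within five deviations of library mean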;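 further: RGS4 expression induced by doxycycline in cells with stable M3 receptor; B-score is computed from the integrated fluorescence ratio over baseline after carbachol; higher B-score means a larger calcium signal and so more RGS4 inhibition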
# Target sequence (P49798 whole entry, looked up): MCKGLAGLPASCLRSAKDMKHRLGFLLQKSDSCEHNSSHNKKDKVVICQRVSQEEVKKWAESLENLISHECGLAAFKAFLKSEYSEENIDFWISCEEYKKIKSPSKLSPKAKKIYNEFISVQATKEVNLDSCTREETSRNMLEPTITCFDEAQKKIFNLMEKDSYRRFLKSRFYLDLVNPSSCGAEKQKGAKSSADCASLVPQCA
# MrgX1 allo act: human MrgX1 positive allosteric modulation, primary screen; MrgX1-HEK293, Fluo-4 calcium flux, FDSS; hits give high values; B-score at 10 µM; actives 0.63% (n = 310,000);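 active means plate-corrected calcium response at least 3 library SD above typical, normal starting fluorescence, not activating the receptor alone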;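 further: compound read alongside a low EC10 to EC30 dose of BAM8-22 agonist; peak minus trough fluorescence over baseline measured at the second addition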
# MrgX1 allo conf: confirmation of human MrgX1 receptor positive allosteric modulators; shares compounds with MrgX1 allo act; MrgX1-HEK293, Fluo-4 calcium fluorescence, FDSS; activation (ratio percentage), % at 10 µM; actives 13% (n = 1,200); AID 602413;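 active means ratio at least 3 SD above the weak peptide control, stable starting fluorescence, no direct agonism earlier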;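 further: compound followed by low BAM8-22 agonist challenge near EC20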
# MrgX1 ant reconf: human MrgX1 receptor antagonism, re-confirmation screen; AID 602420; MrgX1-HEK293, BAM8-22 calcium flux, Fluo-4; hits give low values; shares compounds with MrgX1 antag; actives 19% (n = 2,300); remaining BAM8-22 calcium response % of control (hits give low values), % at 10 µM;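 active means remaining agonist calcium response no higher than 100% minus 3 SD of agonist-only control wells, with starting fluorescence near control levels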;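 further: agonist BAM8-22 given at a near maximal EC90 to ECmax level; peak minus minimum fluorescence divided by baseline after agonist addition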
# HEK293 Ca flux: MrgX1 antagonist counter-screen hit in parental HEK293 cells | shares compounds with MrgX1 antag | Fluo-4 calcium fluorescence, FDSS | fluorescence ratio F(max-min)/F0 at 10 µM | actives 2% (n = 4,000);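 active means duplicate-averaged calcium fluorescence ratio at least three times the standard deviation of buffer wells, a nonspecific response in parental cells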
# HEK293 Ca counter: counter-screen for MrgX1 allosteric activators: effect in parental HEK293 cells. shares compounds with MrgX1 antag. parental HEK293 calcium flux, Fluo-4 fluorescence ratio; hits give high values. fluorescence ratio F(max-min)/F0 at 10 µM. actives 0.4% (n = 4,000);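 active means calcium fluorescence ratio, averaged over duplicates, at least 3 SD of the buffer-well ratio, meaning a nonspecific response in receptor-free cells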;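 further: untransfected parental HEK293 lacking MrgX1 used as counterscreen for MrgX1 allosteric activators; fluorescence change taken during the second addition on a kinetic imager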
# HEK293 Ca cntr2: activity in parental HEK293 cells lacking MrgX1 receptor | shares compounds with MrgX1 antag | Fluo-4 calcium fluorescence (FDSS); hits give high values | fluorescence ratio F(max-min)/F0 at 10 µM | actives 8.7% (n = 4,000);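 active means calcium fluorescence ratio at least three times the spread of buffer wells, meaning a non-specific response in parental cells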
# Starred values were filed as active, the others as inactive; i = inactive; . = no result given. An excerpt weighted towards active compounds, which were near 3.5% of everything screened.
SMILES,MrgX1 antag,MrgX1 agonist,RGS4 pot,RGS4 block,MrgX1 allo act,MrgX1 allo conf,HEK293 Ca flux,HEK293 Ca counter,HEK293 Ca cntr2,others
CCN1CCN(CCNC(=O)c2ccc3c(c2)N(Cc2ccc(F)cc2)C(=O)/C(=C/c2ccccc2)S3)CC1,-16*,i,i,i,21*,i,i,i,i,MrgX1 ant reconf=66%*
CCN(CC)C(=O)Oc1ccnc2cc(Cl)ccc12,i,i,i,i,7.4*,i,i,i,i,
N#CC1=C(N)Oc2n[nH]c(-c3ccccc3)c2C12C(=O)Nc1ccccc12 (stereo not given),i,i,i,i,i,.,.,.,.,
CN1/C(=C\C=C2/SC(=S)N(CC(=O)O)C2=O)C(C)(C)c2ccccc21,i,i,i,i,i,.,.,.,.,
C=CCNC(=O)c1ccc(C(=O)c2ccccc2)cc1,i,i,i,i,i,.,.,.,.,
CC(=O)c1cc(CC=C(C)C)c(O)cc1O,i,i,i,i,9.9*,i,i,i,i,
CCn1nc(C)c(CCC(=O)O)c1C,i,i,i,i,10*,i,i,i,i,
Cc1ccc(OCC(=O)Nc2cccc(-c3nnc(-c4ccccc4)o3)c2)c(C)c1,i,i,i,i,i,.,.,.,.,
CCOC(=O)Cc1csc(NC(=S)NC(=O)c2ccc(Cl)cc2)n1,i,i,i,i,7*,i,i,i,i,
O=C(COc1ccccc1)Nc1ccccc1N1CCN(c2ccccc2)CC1,i,i,i,i,13*,i,i,i,i,
CCC(c1nnnn1Cc1cccs1)N1CCN(C(=O)c2ccco2)CC1 (stereo not given),i,i,i,i,7.1*,i,i,i,i,
COc1ccc(NC(=O)CN(C)C(=O)c2cccc3ccccc23)cc1,i,i,i,i,i,.,.,.,.,
CCOC(=O)C1=C(c2ccccc2)NC(=S)NC1c1cccc([N+](=O)[O-])c1 (stereo not given),i,i,i,i,i,.,.,.,.,
COC(=O)[C@H](Cc1ccccc1)NC(=O)NCCc1ccccc1F,i,i,i,i,i,.,.,.,.,
CCOCc1nnc(NC(=O)C2CC(=O)N(C3CCCC3)C2)s1 (stereo not given),i,i,i,i,i,.,.,.,.,
COC(=O)c1ccc(NS(=O)(=O)c2ccc(Cl)cc2)o1,i,i,i,i,22*,12%*,i,i,i,
COC(=O)c1[nH]c2ccccc2c1NC(=O)CN1CCCCCC1,i,i,i,i,i,.,.,.,.,
Cc1ccc(OCC(=O)Nc2ccccc2-c2ccccc2)cc1,i,i,i,i,6.6*,i,i,i,i,
NC(=O)CSc1nc(C23CC4CC(CC(C4)C2)C3)nc2ccccc12,i,i,i,i,17*,14%*,i,i,i,
Cc1[nH]ncc1-c1nc2ccccc2[nH]1,i,i,i,i,13*,i,i,i,i,
CCCNC(=O)CN1CCC(c2nc3ccccc3[nH]2)CC1,i,i,i,i,12*,i,i,i,i,
C=C/C(C)=C/C[C@H]1C(=C)CCC2[C@](C)(C(=O)O)CCC[C@@]21C (stereo not given in full),i,i,.,.,7.4*,i,i,i,i,
CCN(CC)CCNC(=O)c1cn(CC)c2cc(N3CCN(C)CC3)c(F)cc2c1=O,i,i,i,i,i,.,.,.,.,
Cc1ccccc1C(=O)Oc1ccc(Br)cc1C(=S)N1CCCC1,-9.4*,i,i,i,i,.,i,i,i,MrgX1 ant reconf=i
CC(C(=O)Nc1ccccc1C(=O)O)n1c(C(F)(F)F)nc2ccccc21 (stereo not given),i,i,i,i,i,.,.,.,.,
SMILES,MrgX1 antag,MrgX1 agonist,RGS4 pot,RGS4 block,MrgX1 allo act,MrgX1 allo conf,HEK293 Ca flux,HEK293 Ca counter,HEK293 Ca cntr2,others
COc1cccc(C(=O)Nc2nnc(-c3ccccc3)s2)c1OC,i,i,i,i,10*,i,i,i,i,
Cc1cc(-c2ccc(S(=O)(=O)N3CCN(c4cccc(C)c4C)CC3)s2)on1,i,i,i,i,i,.,.,.,.,
NC(N)=N/N=C/c1ccccc1,i,i,i,i,i,.,.,.,.,
O=C(O)COc1ccccc1/C=N/NC(=O)CSc1nnc(SCc2cccc3ccccc23)s1,i,i,i,i,i,.,.,.,.,
CN(Cc1cn[nH]c1-c1cc2ccccc2o1)CC1CCOCC1,i,i,i,i,i,.,.,.,.,
Nc1ccc2c(c1)Oc1ccccc1C=C2,i,i,i,i,12*,i,i,i,46*,
Nc1nc(Cl)cc(N2CCCC2)n1,i,i,i,i,i,.,.,.,.,
Cc1ccccc1S(=O)(=O)Cc1ccc(C(=O)NC2CCCCC2)o1,i,i,i,i,i,.,.,.,.,
COc1cc(/C=C2\C(=N)N3N=C(C)SC3=NC2=O)cc(OC)c1OCCOc1ccccc1C,i,i,i,i,i,.,.,.,.,
CCOc1cc(N2CCOCC2)c(OCC)cc1NC(=O)COC(=O)c1cc(C)cc(C)c1,i,i,i,i,i,.,.,.,.,
COc1cccc(Nc2ncccc2C(=O)Nc2ccccc2)c1,i,i,i,i,7.6*,i,i,i,i,
CCNc1nc2[nH]c(=O)c3c(c2s1)OC(N)=C(C#N)C3c1ccc(C)cc1 (stereo not given),i,i,i,i,16*,i,i,i,51*,
CSCC[C@H](NC(=O)[C@@H]1Cc2ccccc2CN1)C(=O)NC1CCCC1,i,i,i,i,8.5*,i,i,i,i,
